Experimental data from ChEMBL document CHEMBL1671834, “Novel 3-aryl indoles as progesterone receptor antagonists for uterine fibroids” (ACS Med Chem Lett, 2011).

Key:
[1] = molecular target: T1, Mineralocorticoid receptor (Homo sapiens, UniProt P08235); test: Displacement of [3H]methyltrienolone from human mineralocorticoid receptor expressed in HEK293 cells; format: cell-based
T1 sequence (P08235 whole entry): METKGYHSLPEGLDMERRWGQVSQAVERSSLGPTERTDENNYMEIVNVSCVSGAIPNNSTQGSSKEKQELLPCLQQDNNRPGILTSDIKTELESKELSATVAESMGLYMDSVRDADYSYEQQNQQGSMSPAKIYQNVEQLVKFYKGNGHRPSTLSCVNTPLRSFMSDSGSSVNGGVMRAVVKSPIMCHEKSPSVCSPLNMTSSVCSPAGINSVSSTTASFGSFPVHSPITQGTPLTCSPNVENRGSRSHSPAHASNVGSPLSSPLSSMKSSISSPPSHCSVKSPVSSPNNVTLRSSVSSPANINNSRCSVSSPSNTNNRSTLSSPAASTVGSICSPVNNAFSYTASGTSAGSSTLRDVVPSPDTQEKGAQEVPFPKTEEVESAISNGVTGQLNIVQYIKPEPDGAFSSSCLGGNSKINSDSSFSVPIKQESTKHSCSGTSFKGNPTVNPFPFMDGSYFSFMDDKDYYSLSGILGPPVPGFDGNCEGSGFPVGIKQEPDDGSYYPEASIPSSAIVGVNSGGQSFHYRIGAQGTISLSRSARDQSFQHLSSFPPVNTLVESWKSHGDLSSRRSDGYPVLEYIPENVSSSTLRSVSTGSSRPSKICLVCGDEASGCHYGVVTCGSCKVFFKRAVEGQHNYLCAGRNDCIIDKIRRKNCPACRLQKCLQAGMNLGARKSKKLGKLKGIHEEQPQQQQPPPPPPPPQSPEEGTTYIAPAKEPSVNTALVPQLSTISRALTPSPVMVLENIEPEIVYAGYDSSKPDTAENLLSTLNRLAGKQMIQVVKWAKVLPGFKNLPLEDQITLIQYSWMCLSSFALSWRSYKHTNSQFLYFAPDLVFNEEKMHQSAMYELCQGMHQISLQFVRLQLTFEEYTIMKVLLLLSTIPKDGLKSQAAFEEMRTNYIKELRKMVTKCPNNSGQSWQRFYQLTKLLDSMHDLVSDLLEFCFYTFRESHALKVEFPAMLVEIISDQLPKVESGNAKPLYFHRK
Outline: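 Competitive binding to recombinant full-length human receptors against tritium-labelled standards. Values are geometric means of at least duplicate determinations.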

Glucocorticoid receptor = molecular target: T2, Glucocorticoid receptor (Homo sapiens, UniProt P04150); test: Displacement of [3H]methyltrienolone from human glucocorticoid receptor expressed in HEK293 cells; format: cell-based
T2 sequence (P04150 whole entry): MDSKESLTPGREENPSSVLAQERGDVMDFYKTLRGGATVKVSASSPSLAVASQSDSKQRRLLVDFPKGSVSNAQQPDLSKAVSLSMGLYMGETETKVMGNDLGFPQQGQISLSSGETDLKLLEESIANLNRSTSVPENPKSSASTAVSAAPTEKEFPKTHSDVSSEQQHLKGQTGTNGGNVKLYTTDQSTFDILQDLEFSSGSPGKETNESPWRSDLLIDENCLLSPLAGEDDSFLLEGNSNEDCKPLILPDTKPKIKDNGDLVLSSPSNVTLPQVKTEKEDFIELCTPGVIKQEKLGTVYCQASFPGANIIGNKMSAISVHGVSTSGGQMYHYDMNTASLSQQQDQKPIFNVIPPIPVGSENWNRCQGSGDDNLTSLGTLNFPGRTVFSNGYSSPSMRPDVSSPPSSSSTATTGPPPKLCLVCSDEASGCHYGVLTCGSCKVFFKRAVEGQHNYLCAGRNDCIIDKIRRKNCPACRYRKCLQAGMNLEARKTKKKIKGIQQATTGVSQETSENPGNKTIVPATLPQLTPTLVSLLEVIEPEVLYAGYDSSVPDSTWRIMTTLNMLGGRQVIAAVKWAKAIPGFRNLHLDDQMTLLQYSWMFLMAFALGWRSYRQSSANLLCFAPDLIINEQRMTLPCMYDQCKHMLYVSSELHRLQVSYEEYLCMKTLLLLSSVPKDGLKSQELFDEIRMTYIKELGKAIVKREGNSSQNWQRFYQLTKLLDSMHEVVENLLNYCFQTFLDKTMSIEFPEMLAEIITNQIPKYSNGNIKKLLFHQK

Progesterone receptor = molecular target: T3, Progesterone receptor (Homo sapiens, UniProt P06401); test: Antagonist activity at human progesterone receptor expressed in HEK293 cells assessed as inhibition of […]-induced transcriptional activity by GRE-driven luciferase reporter gene assay; format: functional, cell-based
T3 sequence (P06401 whole entry): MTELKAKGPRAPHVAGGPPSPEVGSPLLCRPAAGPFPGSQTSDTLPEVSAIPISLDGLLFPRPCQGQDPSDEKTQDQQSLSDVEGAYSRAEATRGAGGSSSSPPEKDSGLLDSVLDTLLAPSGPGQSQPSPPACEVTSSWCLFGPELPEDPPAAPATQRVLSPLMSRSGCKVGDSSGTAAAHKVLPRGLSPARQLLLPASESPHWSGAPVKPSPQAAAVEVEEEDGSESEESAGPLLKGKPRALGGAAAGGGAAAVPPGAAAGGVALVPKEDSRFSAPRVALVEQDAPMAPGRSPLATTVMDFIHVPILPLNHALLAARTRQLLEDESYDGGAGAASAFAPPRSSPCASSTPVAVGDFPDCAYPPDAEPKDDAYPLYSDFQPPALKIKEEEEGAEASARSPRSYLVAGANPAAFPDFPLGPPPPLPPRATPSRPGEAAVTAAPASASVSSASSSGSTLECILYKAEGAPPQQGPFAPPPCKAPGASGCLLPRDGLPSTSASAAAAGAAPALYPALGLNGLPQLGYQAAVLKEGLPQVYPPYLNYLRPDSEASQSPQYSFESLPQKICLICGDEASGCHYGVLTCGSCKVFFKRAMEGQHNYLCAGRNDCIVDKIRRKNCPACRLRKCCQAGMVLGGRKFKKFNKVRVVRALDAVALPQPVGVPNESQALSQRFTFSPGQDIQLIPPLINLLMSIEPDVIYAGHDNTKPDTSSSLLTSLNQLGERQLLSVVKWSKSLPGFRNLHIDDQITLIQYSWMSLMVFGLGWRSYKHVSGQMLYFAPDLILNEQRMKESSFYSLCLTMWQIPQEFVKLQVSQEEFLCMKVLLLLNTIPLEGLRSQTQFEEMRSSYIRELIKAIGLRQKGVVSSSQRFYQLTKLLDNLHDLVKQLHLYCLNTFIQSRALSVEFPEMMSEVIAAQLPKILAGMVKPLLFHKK
Outline: (§1)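 Transcription assay in HEK293 cells cotransfected with full-length human receptor. Values are geometric means of at least duplicate determinations.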

[2] = molecular target: T1, Mineralocorticoid receptor; test: Antagonist activity at human mineralocorticoid receptor expressed in HEK293 cells assessed as inhibition of […]-induced transcriptional activity by GRE-driven luciferase reporter gene assay; format: functional, cell-based; outline: as §1

Row | SMILES | Ki [1] [nM] | Ki (Glucocorticoid receptor) [nM] | IC50 (Progesterone receptor) [nM] | IC50 [2] [µM]
1 | CC(c1ccc(F)cc1)(c1c[nH]c2c(NS(C)(=O)=O)cccc12)C1CC1 (stereo not given) | 0.64 | 6.39 | 765 | 0.0641
2 | Cn1cc(-c2ccc(C#N)cc2)c2ccc(NS(C)(=O)=O)cc21 | > 4170 | > 4290 | 485 | > 10
3 | Cc1cc(-c2cn(C(C)C)c3cc(NS(C)(=O)=O)ccc23)ccc1C#N | 126 | 157 | 3.38 | > 10
4 | COc1ccc(C(c2ccccc2)c2c[nH]c3ccccc23)cc1 (stereo not given) | 86.8 | 50.2 | 3720 | > 10
5 | CC[C@H](C)n1cc(-c2ccc(C#N)cc2)c2ccc(NS(C)(=O)=O)cc21 | 1000 | 1860 | 3.89 | 9.8
6 | CC(C)n1cc(-c2ccc(C#N)c(F)c2)c2ccc(NS(C)(=O)=O)cc21 | 849 | 523 | 2.29 | 8.15
7 | CC(C)n1cc(-c2ccc(C#N)cc2)c2ccc(NS(C)(=O)=O)cc21 | 1490 | 1530 | 6.81 | > 10
8 | COc1cc(-c2cn(C(C)C)c3cc(NS(C)(=O)=O)ccc23)ccc1C#N | 1390 | 977 | 7.28 | 2.42
9 | CC[C@@H](C)n1cc(-c2ccc(C#N)cc2)c2ccc(NS(C)(=O)=O)cc21 | 1440 | 780 | 9.92 | > 10
10 | CCn1cc(-c2ccc(C#N)cc2)c2ccc(NS(C)(=O)=O)cc21 | 1770 | 927 | 12.6 | > 10
